Laboratory results from paper PMC5039020 (Journal of Alzheimer's disease : JAD, 2013).
“Also recorded” adds a separate entry of the source. Where two headings read alike, the source gives them in different places.

Key:
extracellular Aβ40 = assay: Extracellular Aβ40 ELISA capture assay in N2a-AβPP695 cell supernatants; format: cell-based; details: for effect on extracellular Aβ40 level/production: N2a-AβPP695, compound alone, various concentrations; for effect on extracellular Aβ40 in Aftin-5 treated cells: N2a-AβPP695, compound together with 100 μM Aftin-5, 18 h; for IC50: read-out: IC50 Aβ40, N2a-AβPP695, GSI added 1 h before 100 μM Aftin-5, 18 h
extracellular Aβ38 = assay: Extracellular Aβ38 ELISA capture assay in N2a-AβPP695 cell supernatants; format: cell-based; details: for effect on extracellular Aβ38 level: N2a-AβPP695, compound alone, various concentrations; for IC50: read-out: IC50 Aβ38, N2a-AβPP695, GSI added 1 h before 100 μM Aftin-5, 18 h
extracellular Aβ42 = assay: Extracellular Aβ42 ELISA capture assay in N2a-AβPP695 cell supernatants; format: cell-based; details: for effect on extracellular Aβ42 level/production: N2a-AβPP695, compound alone, various concentrations; for effect on Aftin-5 induced extracellular Aβ42 production: N2a-AβPP695, compound together with 100 μM Aftin-5, 18 h
N2a-AβPP695 = assay: Cell viability, MTS assay, N2a-AβPP695; format: cell-based; details: for IC50: read-out: IC50, cell viability (MTS assay), N2a-AβPP695, viability assessed 24 h later
SH-SY5Y = assay: Cell viability, MTS assay, SH-SY5Y; format: cell-based; details: read-out: IC50, cell viability (MTS assay), viability assessed 24 h later
N2a = assay: Cell viability, MTS assay, N2a; format: cell-based; details: read-out: IC50, cell viability (MTS assay), viability assessed 24 h later
Outline: (§1)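 Each line was exposed to increasing concentrations of test compound, and viability was read 24 h later by MTS. 20 μL MTS reagent per 100 μL medium, 3 h at 37°C, 5% CO₂. Absorbance read at 490 and 630 nm. IC50 derived from dose-response curves.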

HT22 = assay: Cell viability, MTS assay, HT22; format: cell-based; details: read-out: IC50, cell viability (MTS assay); HT22, viability assessed 24 h later
Outline: as §1

[1] = tested on: KinomeScan panel of 402/442 kinases; details: 402 kinases; cited from earlier work
[2] = tested on: intracellular Aβ38, Aβ40, and Aβ42; assay: Intracellular amyloids ELISA capture assay in N2a-AβPP695 cells; format: cell-based
Outline: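 2 × 10⁶ N2a-AβPP695 cells per T25 flask in 0.5% FBS medium overnight, then treated for 18 h. Cells washed, scraped into PBS with protease inhibitors, pelleted, lysed in 1% Nonidet P-40, sonicated, and spun at 14,000 rpm for 15 min at 4°C. Lysate supernatant assayed by 6E10-capture sandwich ELISA with biotinylated Aβ38, Aβ40 or Aβ42 antibodies. Values expressed as fold over untreated cells.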

[3] = tested on: mitochondria isolated from N2a-AβPP695 cells; assay: Electron microscopy, ultrastructure of isolated mitochondria; details: 100 μM Aftin-5; 50 μM Calcium; 50 μM Calcium + CsA
N2a-AβPP695 cells [4] = assay: Autophagy assessment, counting of LC3 foci by immunofluorescence; format: cell-based
Outline: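 Cells grown on glass coverslips, fixed in 4% paraformaldehyde, permeabilised with 50 μM digitonin, and stained with a monoclonal anti-LC3 antibody. Images taken with a 40× NA 0.85 objective. LC3 foci counted automatically by image analysis.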

N2a-AβPP695 cells [5] = assay: Mitochondrial parameters in cultured cells; format: cell-based
[6] = tested on: KinomeScan panel of 402/442 kinases; assay: KinomeScan panel; format: binding; details: 10 μM
Animal toxicity = format: in vivo; details: per os doses up to 150 mg/kg daily for 20 days; data not shown
N2a-AβPP695 cells [7] = assay: Electron microscopy, ultrastructure of mitochondria within cells; format: cell-based
[8] = N2a-AβPP695, dose-response, 18 h

C[C@H](N[C@@H](CCc1ccccc1)C(=O)O)C(=O)N1Cc2ccccc2C[C@H]1C(=O)O [quinaprilat]
effect on extracellular Aβ40 level/production (extracellular Aβ40; 18 h): no effects | effect on extracellular Aβ38 level (extracellular Aβ38; 18 h): no effects | effect on extracellular Aβ42 level/production (extracellular Aβ42; 18 h): no effects

β-secretase inhibitor IV
effect on extracellular Aβ40 in Aftin-5 treated cells (extracellular Aβ40): inhibited production | effect on Aftin-5 induced extracellular Aβ42 production (extracellular Aβ42): inhibited production

Cn1cnc(N)c2ncnc1-2 [3-methyladenine]
effect on Aftin-5 induced extracellular Aβ42 production (extracellular Aβ42): did not interfere

CCC(CO)Nc1nc(N(C)Cc2ccccc2)c2ncn(C(C)C)c2n1 (centres unmarked) [Aftin-4, N^6-methyl-roscovitine]
IC50 (N2a-AβPP695): 90 µM | effect on extracellular Aβ42 level/production (extracellular Aβ42; 18 h): bell-shaped | IC50 (SH-SY5Y): 106 µM | IC50 (N2a): 100 µM | IC50 (HT22): 74 µM | interaction with kinases (KinomeScan) [1]: no significant interaction

C[C@H](NC(=O)Cc1cc(F)cc(F)c1)C(=O)NC(C(=O)OC(C)(C)C)c1ccccc1 (some centres unmarked) [DAPT]
effect on extracellular Aβ40 in Aftin-5 treated cells (extracellular Aβ40): down-regulated | IC50 (extracellular Aβ40): 0.062 µM | effect on levels of intracellular amyloids ([2]; N2a-AβPP695, 1 μM compound in presence of 100 μM Aftin-5, 18 h): but not that of intracellular amyloids | effect on extracellular Aβ38 / Aftin-5 induced Aβ38 down-regulation (extracellular Aβ38; N2a-AβPP695, compound together with 100 μM Aftin-5, 18 h): down-regulated | IC50 (extracellular Aβ38): 0.112 µM | effect on Aftin-5 induced extracellular Aβ42 production (extracellular Aβ42): down-regulated

[Ca+2] [calcium]
ultrastructure of isolated mitochondria (swelling, cristae remodeling) [3]: strong swelling

CN(C)c1ncnc2nc[nH]c12 [Aftin N6DA, N6-dimethylaminopurine]
effect on extracellular Aβ42 level/production (extracellular Aβ42; 18 h): inactive

CC[C@H](CO)Nc1nc(N(C)c2ccccc2)c2ncn(C(C)C)c2n1 [Aftin-5]
maximum increase of Aβ40 level (extracellular Aβ40; [8]): 40% | effect on rapamycin-induced autophagy (N2a-AβPP695 cells [4]): Neither Aftin-5 nor its inactive analog compound (2) impaired rapamycin-induced autophagy | mitochondrial parameters at the cellular level, control vs treated cells (N2a-AβPP695 cells [5]): essentially undistinguishable | global respiration functions (N2a-AβPP695 cells [5]; 24 h): slight inhibition | IC50 (N2a-AβPP695): 150 µM | cytotoxic effects on cells (N2a-AβPP695; up to 100 μM, or longest exposure 6 days, data not shown): did not show any cytotoxic effects; also recorded: little cell toxicity | interaction with kinases (KinomeScan) [6]: no interaction with any of the kinases | effect on levels of intracellular Aβ38, Aβ40, and Aβ42 ([2]; N2a-AβPP695, 100 μM Aftin-5, 18 h): did not modify | decrease of Aβ38 level (extracellular Aβ38; [8]): > 70% | time after addition at which Aβ42 production reached a plateau (extracellular Aβ42; N2a-AβPP695, 100 μM Aftin-5): about 12 h | effect on extracellular Aβ42 level/production (extracellular Aβ42; 18 h): linear up to the highest dose tested | increase of Aβ42 production (up to) (extracellular Aβ42; [8]): > 900% | IC50 (SH-SY5Y): 180 µM | ultrastructure of isolated mitochondria (swelling, cristae remodeling) [3]: did not induce any swelling or cristae remodeling | IC50 (N2a): 178 µM | IC50 (HT22): 194 µM | animal toxicity (Animal toxicity): little | ultrastructure of mitochondria within cells, 6 h (N2a-AβPP695 cells [7]; 100 μM, 6 h): little detectable effects | ultrastructure of mitochondria within cells, 24 h (N2a-AβPP695 cells [7]; 100 μM, 24 h, reversible upon washing): partial mitochondrial swelling without disruption of cristae

CC[C@H](CO)Nc1nc(NCc2ccccc2)c2ncn(C(C)C)c2n1 [roscovitine, (R)-Roscovitine]
effect on extracellular Aβ42 level/production (extracellular Aβ42; 18 h): little effect

CC(C)C[C@H](NP(=O)(O)O[C@@H]1O[C@@H](C)[C@H](O)[C@@H](O)[C@H]1O)C(=O)N[C@@H](Cc1c[nH]c2ccccc12)C(=O)O [phosphoramidon]
effect on extracellular Aβ40 level/production (extracellular Aβ40; 18 h): no effects | effect on extracellular Aβ38 level (extracellular Aβ38; 18 h): no effects | effect on extracellular Aβ42 level/production (extracellular Aβ42; 18 h): no effects

C[C@H](c1ccc(F)cc1CCCC(=O)O)N(c1cc(F)ccc1F)S(=O)(=O)c1ccc(Cl)cc1 [BMS 299897]
IC50 (extracellular Aβ40): 0.056 µM | IC50 (extracellular Aβ38): 0.088 µM

COc1cccc2c1C(=O)c1c(O)c3c(c(O)c1C2=O)C[C@@](O)(C(=O)CO)C[C@@H]3O[C@H]1C[C@H](N)[C@H](O)[C@H](C)O1 [doxorubicin]
ultrastructure of mitochondria within cells, positive control (N2a-AβPP695 cells [7]; 5 μM doxorubicin): altered the structure of cristae and induced cell death

CO[C@H]1C[C@@H]2CC[C@@H](C)[C@@](O)(O2)C(=O)C(=O)N2CCCC[C@H]2C(=O)O[C@H]([C@H](C)C[C@@H]2CC[C@@H](O)[C@H](OC)C2)CC(=O)[C@H](C)/C=C(\C)[C@@H](O)[C@@H](OC)C(=O)[C@H](C)C[C@H](C)/C=C/C=C/C=C/1C [rapamycin]
autophagy, LC3 foci, compound alone (N2a-AβPP695 cells [4]): accumulation of LC3 foci | effect on Aftin-5 induced extracellular Aβ42 production (extracellular Aβ42): did not prevent

C[C@H](CS)C(=O)N1CCC[C@H]1C(=O)O [captopril]
effect on extracellular Aβ40 level/production (extracellular Aβ40; 18 h): no effects | effect on extracellular Aβ38 level (extracellular Aβ38; 18 h): no effects | effect on extracellular Aβ42 level/production (extracellular Aβ42; 18 h): no effects

O=C(O)CNC(=O)C(CS)Cc1ccccc1 (centres unmarked) [thiorphan]
effect on extracellular Aβ40 level/production (extracellular Aβ40; 18 h): no effects | effect on extracellular Aβ38 level (extracellular Aβ38; 18 h): no effects | effect on extracellular Aβ42 level/production (extracellular Aβ42; 18 h): no effects

CN(Cc1ccccc1)c1nc(N)nc2[nH]cnc12 [compound (2)]
effect on rapamycin-induced autophagy (N2a-AβPP695 cells [4]): Neither Aftin-5 nor its inactive analog compound (2) impaired rapamycin-induced autophagy | effect on extracellular Aβ42 level/production (extracellular Aβ42; 18 h): inactive
